From publication PMC6688896 (Bioorganic & medicinal chemistry, 2018)
Read-outs that look alike come from different tables or passages of the source.

What was measured:
[1] = test system: six CRC tumor cell lines; assay: MTS cell proliferation assay, panel of six CRC cell lines; assay type: cell-based; conditions: 72 h, read-out: IC50 values, range over the six CRC cell lines
Summary of the method: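 Six CRC lines, each in its own medium (Leibovitz's, McCoy's 5A, MEM or RPMI) with 10% FBS and penicillin-streptomycin. Seeded at 5000 cells/well, then exposed 72 h to test compound over 0.04–10 μM or 0.001–10 μM depending on compound. Viability by colorimetric MTS; IC50 from curve fitting.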

[2] = test system: CCD841Co colonic cells; assay: Oxygen consumption rate, Seahorse XFp analyzer; assay type: cell-based; conditions: 1 μM, vs DMSO control media
Summary of the method: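 CCD841Co cells seeded at 8000 cells/well in XFp miniplates and attached overnight (37 °C, 5% CO2). Basal OCR recorded, then 1 μM test compound or DMSO in media added. Mito Stress Test followed with sequential 1 μM oligomycin, 1 μM FCCP, and 0.5 μM rotenone plus antimycin A. Mean ± SD, n = 2.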

[3] = Plasma pharmacokinetics after oral dose; assay type: in vivo, NOD/SCID mice; conditions: DK419 1 mg/kg oral, mice
Summary of the method: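 Test compound at 0.2 mg/mL in 10% N-methylpyrrolidinone/90% PEG300, single oral 1 mg/kg to NOD/SCID mice (n = 4). Serial tail-vein blood into heparin, pre-dose to 72 h. Plasma extracted with ethyl acetate plus an internal standard analog, then LC/MS/MS; calibration range 2.4 (LLOQ) to 1000 ng/mL. Parameters from compartmental (first-order absorption/elimination) and non-compartmental analysis.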

[4] = test system: pAMPK in CCD841Co cells; assay: Phospho-AMPK levels by Western blot; assay type: cell-based; conditions: whole cell lysate, vs DMSO control
Summary of the method: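 CCD841Co cells grown in MEM with 1 mM pyruvate, non-essential amino acids, 10% FBS. Plated at 0.27 million/well on poly-D-lysine-coated 12-well plates and attached overnight. Medium replaced with test compound or DMSO diluted in DMEM with 2 mM pyruvate and 2 mM L-glutamine. Lysed in Laemmli buffer; immunoblotted for phospho-AMPK (Thr172) and total AMPK, β-actin loading control.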

[5] = test system: CRC240 PDX tumors; assay: CRC240 PDX xenograft tumor growth; assay type: in vivo, NOD/SCID mice; conditions: vs vehicle, n = 3
Summary of the method: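 CRC240 PDX tissue washed and minced in PBS at 150 mg/ml, 200 μl implanted in NOD/SCID flanks. At about 100 mm3, mice randomized and dosed orally once daily for 11 days with test compound suspended at […] in 10% 1-methyl-2-pyrrolidinone/90% PEG300, or vehicle. Tumor size and body weight on days 0, 4, 8, 11; mean ± SEM, n = 3; two-tailed Student's t test vs vehicle.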

[6] = Body weight in CRC240 PDX xenograft study; assay type: in vivo; conditions: DK419 1 mg/kg orally daily for 11 days, tumor-bearing NOD/SCID mice
[7] = Niclosamide 200 mg/kg oral, mice, plasma, non-compartmental, cited from earlier work
[8] = test system: HCT116 cells; conditions: 0.5 and 1.5 μM; cited from earlier work

Row | SMILES | IC50 [1] [nM] | oxygen consumption rate [2] | time for which plasma levels were sustained [3] | AUCinf ([3]; plasma, compartmental) | AUCinf/DOSE ([3]; plasma, compartmental) | CL/F ([3]; plasma, compartmental) | Vd/F ([3]; plasma, compartmental) | AUCinf ([3]; plasma, non-compartmental) | AUCinf/DOSE ([3]; plasma, non-compartmental) | CL/F ([3]; plasma, non-compartmental) | Vd/F (Vz) ([3]; plasma, non-compartmental) | AUC0-LAST ([3]; plasma, non-compartmental, 0–72 h) | pAMPK levels by Western blot [4] | growth of CRC240 PDX tumors (tumor volume) ([5]; DK419 1 mg/kg orally daily for 11 days) | body weight [6] | growth of CRC240 PDX tumors (tumor volume) ([5]; Niclosamide 72 mg/kg orally daily for 11 days) | AUC0-LAST ([7]; 0–24 h) | AUCinf [7] | oxygen consumption rate [8]
1 | O=C(Nc1ccc(C(F)(F)F)cc1)c1cc(Cl)cc2nc(C(F)(F)F)[nH]c12 [DK419, 6-chloro-2-(trifluoromethyl)-N-(4-(trifluoromethyl)phenyl)-1H-benzo[d]imidazole-4-carboxamide] | 70 to 360 | increases the rate of oxygen consumption | more than 24 hours | 16300 ng·h/mL (per kg BW) | 16.3 µg·h/mL (per mg) | 0.06 L/h (per kg BW) | 0.98 L (per kg BW) | 16900 ng·h/mL (per kg BW) | 16.9 µg·h/mL (per mg) | 0.06 L/h (per kg BW) | 0.80 (Vz) L (per kg BW) | 16.8 ( 0–72 h) h μg/mL (per kg BW) | increased the levels of pAMPK | inhibited the growth of CRC240 PDX tumors compared to vehicle control | Neither DK419 nor Niclosamide produced a change in body weight | – | – | – | –
2 | O=C(Nc1ccc([N+](=O)[O-])cc1Cl)c1cc(Cl)ccc1O [Niclosamide, reference compound] | 110 to 2390 | increases the oxygen consumption rate | – | – | – | – | – | – | – | – | – | – | increased pAMPK levels versus control | – | – | inhibited tumor growth | 1.01 ( 0–24 h) h μg/mL (per kg BW) | 1020 ng·h/mL (per kg BW) | caused oxygen consumption rate to increase
